This is a sample that favours compounds with a hit; in the whole collection about 4.1% have one here.
UBC13 inh: blocks human UBC13 polyubiquitin chain formation | P61088 | TR-FRET | inhibition, % at 20 µM | hit rate 0.47% among 330,000; in the data active = inhibition above about 45%, passing the limit was not always enough
Mdm2 MdmX PPI: human Mdm2/MdmX binding inhibition; hit rate 3% among 330,000; AID 485346; inhibition, % at 8 µM; O15151+Q00987; SaOS-2 split-luciferase Mdm2/MdmX complementation, luminescence;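 active = inhibition of at least 50% at 8 µM in the primary screen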
Apaf-1 inh: human Apaf-1 inhibition. O14727. reconstituted apoptosome caspase-3 activity, DEVD-Rh110 fluorescence. inhibition, % at 20 µM. hit rate 0.71% among 330,000. AID 489030; active = inhibition of at least 40% at 20 µM;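 also: plate controls were DMSO wells for no effect and DEVD-CHO caspase inhibitor wells for full effect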
Target sequence (O14727 whole entry, looked up): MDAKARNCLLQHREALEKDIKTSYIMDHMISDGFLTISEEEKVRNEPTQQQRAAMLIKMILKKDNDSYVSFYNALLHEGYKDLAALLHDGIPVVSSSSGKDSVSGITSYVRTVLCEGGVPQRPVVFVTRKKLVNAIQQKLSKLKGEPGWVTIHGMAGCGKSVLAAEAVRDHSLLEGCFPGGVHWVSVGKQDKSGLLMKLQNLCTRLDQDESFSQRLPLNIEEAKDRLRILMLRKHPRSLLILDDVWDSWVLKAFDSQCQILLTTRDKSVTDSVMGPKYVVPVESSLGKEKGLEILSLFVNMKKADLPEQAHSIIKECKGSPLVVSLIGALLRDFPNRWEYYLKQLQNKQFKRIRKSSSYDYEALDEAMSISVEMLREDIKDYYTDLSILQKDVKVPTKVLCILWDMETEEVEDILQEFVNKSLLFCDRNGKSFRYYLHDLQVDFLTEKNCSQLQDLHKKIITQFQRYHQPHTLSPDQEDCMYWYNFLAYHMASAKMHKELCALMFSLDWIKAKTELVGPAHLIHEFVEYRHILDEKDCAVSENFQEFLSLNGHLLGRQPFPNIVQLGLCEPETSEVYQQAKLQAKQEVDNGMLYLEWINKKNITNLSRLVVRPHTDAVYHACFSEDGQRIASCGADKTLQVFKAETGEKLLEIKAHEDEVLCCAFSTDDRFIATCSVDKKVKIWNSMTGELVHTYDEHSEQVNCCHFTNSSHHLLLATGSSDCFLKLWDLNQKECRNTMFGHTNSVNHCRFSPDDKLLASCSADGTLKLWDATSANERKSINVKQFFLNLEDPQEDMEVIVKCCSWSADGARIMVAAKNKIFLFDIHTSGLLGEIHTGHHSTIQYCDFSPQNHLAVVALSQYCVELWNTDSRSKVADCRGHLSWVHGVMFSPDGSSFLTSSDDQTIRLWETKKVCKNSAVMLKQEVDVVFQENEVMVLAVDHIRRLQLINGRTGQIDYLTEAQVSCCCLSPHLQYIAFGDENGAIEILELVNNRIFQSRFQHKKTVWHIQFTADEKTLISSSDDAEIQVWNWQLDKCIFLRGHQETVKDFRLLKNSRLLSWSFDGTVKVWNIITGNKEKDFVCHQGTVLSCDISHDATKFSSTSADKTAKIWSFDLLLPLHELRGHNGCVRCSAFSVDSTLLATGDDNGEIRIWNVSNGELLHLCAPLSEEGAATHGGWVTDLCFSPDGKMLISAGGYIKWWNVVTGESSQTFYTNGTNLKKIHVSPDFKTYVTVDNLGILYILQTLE
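Assay system – apoptosome proteins · Medium – Hepes buffer, pH 7.5 · Also added – cytochrome c with DEVD-Rh110 · Timing – 30 min compound preincubation, 50 min activation, room temperature · Detection – Rh110 fluorescence, excitation 480 nm, emission 540 nm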
CHOP UPR activ: activators of apoptotic arm of unfolded protein response (CHOP). hit rate 0.34% among 330,000. activation, % at 10 µM. CHO-CHOP luciferase reporter, UPR activation, luminescence; percent of tunicamycin response over DMSO baseline;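 active = at 10 µM dose, activation of 40% or more, normalized to positive control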;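 also: 100% = tunicamycin at 10 µg/mL and 0% = DMSO alone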
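System: CHO CHOP reporter cells. Amount: 500 cells per well. Buffer or medium: F12 medium, 10% FBS. Compound dosing: one dose, 10 µM in 0.5% DMSO. Incubation: 6 h compound exposure at 37 °C after overnight seeding. Technique: Steady-Glo luciferase luminescence. Benchmarks: tunicamycin and DMSO controls.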
UPR XBP1 act: adaptive UPR (XBP1) activation; CHO-XBP1 luciferase reporter, IRE1-XBP1 UPR activation, luminescence; percent of tunicamycin response, DMSO as zero; activation, % at 20 µM; hit rate 0.33% among 330,000; AID 463104;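 active = versus positive control, 20 µM dose yields 30% or more activation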;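 also: 100% = tunicamycin at 10 µg/mL and 0% = DMSO only wells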
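Material: CHO-XBP1 cells stably carrying IRE1-XBP1-driven luciferase reporter / Amount: 1000 cells per well / Compound: 20 µM, 1% DMSO / Times: 6 h treatment, 37 °C / Detection: luciferase luminescence / Measure: % activation of reporter signal versus tunicamycin and DMSO controls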
CHOP UPR conf: confirmation of apoptotic unfolded protein response (CHOP) activators | shares compounds with CHOP UPR activ | CHO-CHOP cells, CHOP-luciferase reporter luminescence; percent of tunicamycin response, DMSO as zero | hit rate 64% among 1,000 | activation, % at 10 µM; in the data active = activation above about 33%;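 also: 0% = DMSO wells and 100% = tunicamycin 10 µg/mL wells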
UPR XBP1 confirm: adaptive UPR (XBP1) activation, confirmed; shares compounds with UPR XBP1 act; CHO-XBP1 IRE1-XBP1 luciferase reporter, luminescence; activation, % at 20 µM; hit rate 63% among 1,000; AID 485299;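 active = reporter signal at least 30% of the positive control's activation in two or more of four replicate wells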;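 also: plate controls were DMSO negative control for no effect and tunicamycin 10 µg/mL positive control for full effect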
Mdm2 MdmX conf: human Mdm2/MdmX binding inhibition, confirmed. shares compounds with Mdm2 MdmX PPI. luminescent assay. inhibition, % at 8 µM. hit rate 55% among 10,000; in the data active = inhibition above about 40%
FLuc counter: full-length luciferase inhibition in Mdm2/MdmX counter-screen | shares compounds with Mdm2 MdmX PPI | SaOS-2 full-length luciferase counterscreen, luminescence | inhibition, % at 8 µM | hit rate 77% among 6,200;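 active = mean inhibition at 8 µM reaching about 37%, which flags the compound as non-specific, limit read from the data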;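 also: p53-null SaOS-2 cells with luciferase driven by a doxycycline-inducible promoter; compound on cells about two nights before reading with doxycycline added after day one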
Numbers without * were called inactive; . = no result shown.

SMILES	UBC13 inh	Mdm2 MdmX PPI	Apaf-1 inh	CHOP UPR activ	UPR XBP1 act	CHOP UPR conf	Mdm2 MdmX conf	FLuc counter	others
COc1cccc(-c2nc(-c3ccc(NC(=O)c4cccs4)cc3)no2)c1	14	-33	-10	2	-2	.	.	.
CS(=O)(=O)c1nc(-c2ccccc2)cc(-c2ccccc2)c1C#N	6	100*	25	68*	10	47*	27	.
Cc1cc(-c2ccco2)c(C#N)c2nc3ccccc3n12	-17	-3	20	4	5	.	.	.
CS(=O)(=O)N1CCN(c2ccccc2NC(=O)c2ccc(-c3ccc(Cl)cc3Cl)o2)CC1	22	21	9	-1	0	.	.	.
COCc1cc(C)nc(OCC(=O)N/N=C/c2ccc(-c3cc([N+](=O)[O-])ccc3Cl)o2)c1C#N	-5	69*	18	53*	342*	70*	-4	.	UPR XBP1 confirm=277*
C/C(=N\NC(=O)c1cccc(Br)c1)c1ccccn1	-20	100*	3	535*	7	449*	63*	50*
CCOC(=O)COc1ccc(/C=C/[N+](=O)[O-])c(OCC(=O)OCC)c1	-12	100*	6	358*	-6	-10	70*	24
CCCN(CCC)CC(O)CN1C(=O)N(CN2C(=O)N(CC(O)CN(CCC)CCC)C(=O)C2(C)C)C(C)(C)C1=O (stereo unspecified)	4	8	-3	-2	-3	.	.	.
COc1cc(/C=C2\COC/C(=C\c3ccc(O)c(OC)c3)C2=O)ccc1O	-66	100*	7	140*	-6	112*	100*	53*
CCOc1cc(/C=N/Nc2cc(C)nc(-n3nc(C)cc3C)n2)ccc1O	0	73*	-8	86*	48*	63*	40	23	UPR XBP1 confirm=27
COc1ccc(CNC(=O)CSc2nc(-c3ccccc3)cc(-c3cccs3)c2C#N)cc1	4	63*	-8	45*	33*	7	-4	.	UPR XBP1 confirm=20
CCOC(=O)c1ccc(N=c2sc(C(=O)OC)cc(=O)n2Cc2ccco2)cc1	9	55*	4	41*	7	23	2	.
Cn1c(Sc2ccccc2Cl)c(C=O)c2ccccc21	26	24	7	-4	3	.	.	.
COc1ccc(S(=O)Cc2ccc(C(=O)NCc3cccc(OC)c3)o2)cc1 (stereo unspecified)	2	20	-5	1	-7	.	.	.
Cc1ccc(C(C)C)c(OCc2ccc(C(=O)N/N=C/c3ccc(O)c(O)c3)cc2)c1	-11	53*	20	102*	86*	57*	31	.	UPR XBP1 confirm=54*
O=C(NC1CCCN(CCc2ccccc2)C1)C1CCCC1 (stereo unspecified)	-3	-21	-22	-1	-6	.	.	.
O=C(NCc1cccnc1)/C(=C\c1ccc(-c2ccc(Br)cc2)o1)S(=O)(=O)c1ccccc1	-8	96*	15	83*	-5	52*	99*	51*
CC(NC(=O)Cc1cccs1)c1ccccc1 (stereo unspecified)	-11	-3	-7	0	1	.	.	.
Cn1c(=NC(=O)CCl)sc2ccccc21	0	98*	-26	41*	-2	23	97*	29
CC(C)Cn1c(N)c(C(=O)COC(=O)c2cc(S(=O)(=O)N3CCOCC3)ccc2Br)c(=O)n(C)c1=O	-14	-4	3	3	3	.	.	.
NC(=O)C1CCN(S(=O)(=O)c2cccc(S(=O)(=O)N3CCCCC3)c2)CC1	4	-15	-5	0	-3	.	.	.
COc1ccc(CC(=O)Nc2ccc(-c3noc(-c4ccc(Cl)cc4)n3)cc2)cc1	-27	91*	-7	79*	76*	13	10	.	UPR XBP1 confirm=22
CC1CCc2c(sc3ncn(CCO)c(=O)c23)C1 (stereo unspecified)	21	-31	-12	3	2	.	.	.
COc1ccccc1OCc1nc(C#N)c(NCCCn2ccnc2)o1	-9	8	0	-1	-2	.	.	.
CC(C)NC(=O)CSc1nnc(-c2ccc(C(C)(C)C)cc2)n1C	-5	17	-6	-1	18	.	.	.
SMILES	UBC13 inh	Mdm2 MdmX PPI	Apaf-1 inh	CHOP UPR activ	UPR XBP1 act	CHOP UPR conf	Mdm2 MdmX conf	FLuc counter	others
O=C(Nc1nc(-c2ccccn2)cs1)c1ccc(Cl)s1	-39	70*	4	90*	11	126*	80*	24
Cc1cccnc1Nc1nc(-c2ccccn2)cs1	-4	74*	9	451*	11	471*	36	.
Cn1c(=O)c2c(SCC(=O)Nc3cccc(F)c3)nc(-c3ccco3)nc2n(C)c1=O	-9	100*	-12	158*	481*	0	20	.	UPR XBP1 confirm=4
O=C(Nc1ccccc1)N1CCN(S(=O)(=O)c2ccccc2)CC1	1	4	-1	-3	-3	.	.	.
CCc1nnc(NC(=O)CCc2ccc(C)o2)s1	2	5	3	1	-2	.	.	.
COc1ccc(NC(=O)COC(=O)C2CCN(S(=O)(=O)c3ccccc3)CC2)cc1Cl	3	0	-2	0	-4	.	.	.
C/C(=N\NC(=O)C(c1ccccc1)c1ccccc1)c1ccccn1	-13	75*	-3	80*	-1	51*	64*	50*
Cc1ccc(-c2csc3ncnc(Sc4nnc(CN5CCCCCC5=O)o4)c23)cc1	11	83*	5	82*	-6	80*	100*	-1
CCn1cc(C(=S)N2CCC(C(N)=O)CC2)c2ccccc21	20	-12	-24	-1	-3	.	.	.
O=C(C#Cc1ccccc1)c1cccc([N+](=O)[O-])c1	-2	88*	-8	293*	-6	197*	16	.
COc1cccc(NC(=O)COC(=O)CCC(=O)c2cccs2)c1	-15	-20	-1	3	-1	.	.	.
COc1ccccc1N(C(=O)c1snc(C(N)=O)c1N)C(C(=O)NC1CCCC1)c1ccc2ncccc2c1 (stereo unspecified)	22	12	11	2	-5	.	.	.
CC(C)OCCCNC(=O)C(NS(=O)(=O)c1ccc2c(c1)c(=O)n(C)c(=O)n2C)c1ccccc1 (stereo unspecified)	-9	10	-6	0	-3	.	.	.
